Screening data from PubChem BioAssay.
EBNA-1 inh – blocks EBNA-1 binding to DNA. inhibition, % at 14.8 µM. AID 1950. EBNA-1 DNA binding, fluorescence polarization. 0.34% of 300,000 active; in the data active means inhibition above about 28%
EBV gp42 inh – blocks Epstein-Barr virus glycoprotein 42 binding; AID 1085; inhibition, % (tested at 21.74 µM); 0.42% of 220,000 active; Fluorescence polarization binding assay, mP read-out; Q1HVG2; in the data active means inhibition above about 50%
core dimer inh – HCV core protein dimerization inhibition. TR-FRET GST/Flag-core106 dimerization, 1536-well. inhibition, % at 5 µM. 0.33% of 300,000 active. AID 1899;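 active means inhibition above the mean of all tested compounds plus 3 SD, set per screening campaign, cut at about 45% in these data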
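Material: Tagged HCV core106 pair (GST and Flag) | Amount: GST-core106 13.5 nM, Flag-core106 17 nM | Medium: KF-containing HEPES buffer, pH 7.45, DTT, CHAPS, BSA | Reagent: Eu donor and XL665 acceptor anti-tag antibodies | Schedule: 4 h at 22.5 °C | Technique: Time-resolved FRET, ex 340 nm, em 617 and 671 nm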
GPR7 antagonist – human neuropeptides B/W receptor 1 antagonism. inhibition, % at 4.4 µM. P48145. AID 1861. GPR7-expressing cells, fluorescence antagonist assay. 1.1% of 290,000 active; in the data active means inhibition above about 16%, passing the limit was not always enough;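 further: cells stimulated with the agonist NPW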
Target sequence (P48145 whole entry, looked up): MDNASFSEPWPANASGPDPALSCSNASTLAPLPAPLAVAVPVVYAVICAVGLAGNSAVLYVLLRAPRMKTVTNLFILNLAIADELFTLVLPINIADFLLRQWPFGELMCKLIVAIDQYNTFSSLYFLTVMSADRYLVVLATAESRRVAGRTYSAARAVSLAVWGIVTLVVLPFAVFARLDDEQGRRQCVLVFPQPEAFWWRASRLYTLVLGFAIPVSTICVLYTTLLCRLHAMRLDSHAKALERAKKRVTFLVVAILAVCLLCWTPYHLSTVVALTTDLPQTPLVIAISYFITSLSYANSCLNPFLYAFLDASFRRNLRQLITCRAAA
HCV NS3 hel inh – blocks Hepatitis C virus NS3 helicase unwinding | NS3 helicase DNA unwinding, Cy5 molecular beacon fluorescence | inhibition, % at 10.9 µM | 0.56% of 290,000 active | AID 1800;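 active means inhibition above the mean of all tested compounds plus 3 SD, set per campaign, cut at about 35% in these data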
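Test system: hepatitis C virus NS3 helicase domain fragment enzyme. Also added: annealed dual-labelled DNA beacon duplex, ATP-started. Timing: 60 min unwinding reaction at 25 °C after ATP addition. Technique: Cy5 fluorescence. Measure: % inhibition of unwinding.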
ZTA counter – ZTA (EBV) inhibition in EBNA-1 counter-screen; ZTA-DNA binding, fluorescence polarization; inhibition, % at 11 µM; 0.15% of 320,000 active; in the data active means inhibition above about 33%
Target sequence (P03206 whole entry, looked up): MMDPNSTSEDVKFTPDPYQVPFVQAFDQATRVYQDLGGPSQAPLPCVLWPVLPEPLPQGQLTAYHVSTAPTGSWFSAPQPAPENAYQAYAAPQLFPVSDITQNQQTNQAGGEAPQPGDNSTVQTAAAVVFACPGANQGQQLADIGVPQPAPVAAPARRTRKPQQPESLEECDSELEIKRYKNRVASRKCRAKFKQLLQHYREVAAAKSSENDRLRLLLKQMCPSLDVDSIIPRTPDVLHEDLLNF
GPR7 antag conf – human GPR7 antagonism, confirmation assay. GPR7-expressing cells, calcium fluorescence antagonist mode. 52% of 2,400 active. inhibition, % at 4.4 µM. shares compounds with GPR7 antagonist; in the data active means inhibition above about 24%;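 further: stimulated with the GPR7 agonist NPW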
MCHR1 antagonist – counter-screen for GPR7 antagonists: antagonists of human MCHR1 | shares compounds with GPR7 antagonist | MCHR1-expressing cells, fluorescence antagonist assay | inhibition, % at 4.4 µM | 62% of 2,400 active; in the data active means inhibition above about 22%
Numbers stand for hits; i = inactive; nt = no result given. A selection: hits, their analogues and other compounds. The true share with any hit is near 2.3%.

SMILES	EBNA-1 inh	EBV gp42 inh	core dimer inh	GPR7 antagonist	HCV NS3 hel inh	ZTA counter	GPR7 antag conf	MCHR1 antagonist
COc1ccc2c(c1OC)C(=O)N(c1ccc(OCc3ccccc3)cc1)C2=O	i	nt	i	i	i	i	nt	nt
CC(C)(C)OC(=O)N[C@@H](Cc1ccccc1)C(=O)N[C@@H](CO)[C@H](O)[C@@H]1C[C@@H]1C(=O)NC1CC1	i	nt	i	i	i	i	nt	nt
O=C(Nc1nc2ccccc2s1)C1CCN(S(=O)(=O)c2cc([N+](=O)[O-])ccc2Cl)CC1	i	i	i	31.9	i	i	75.2	74.6
C=CCn1c(O)c(C2=c3ccccc3=NC2=O)c2ccccc21	i	nt	i	38.2	i	i	46.4	86.3
c1ccc(Cc2nnc(-c3ccccc3)o2)cc1	i	i	i	69	i	i	71	60
Cc1c(CN2CCC(n3nccc3NC(=O)C3CCOC3)CC2)[nH]c2ccccc12 (centres undefined)	nt	nt	nt	i	i	nt	nt	nt
Cc1cc(Cl)ccc1NC(=S)NCc1ccccc1	i	i	i	i	i	i	nt	nt
Cc1cc(NC(=O)CN2C(=O)NC(C)(c3ccc(Cl)cc3)C2=O)no1 (centres undefined)	i	i	i	i	i	i	nt	nt
CN(C)c1ccc(C(CNS(=O)(=O)c2ccc3ccccc3c2)N2CCOCC2)cc1 (centres undefined)	i	nt	i	nt	nt	i	nt	nt
COc1cccc(CN2CCC(N(CCc3ccccc3)Cc3ccccc3)CC2)c1OC	i	i	i	23.2	i	i	35.0	40.5
Cc1cc(C)nc(/N=C(\N)Nc2ccc(OCc3ccccc3)cc2)n1	i	i	i	101.1	i	i	98.7	107.0
C=CCn1c(SCC(=O)Nc2cccnc2Cl)nnc1-c1ccccc1F	i	i	i	i	i	i	nt	nt
Cc1cccc2cc(C3CC(c4ccco4)=NN3S(C)(=O)=O)c(Cl)nc12 (centres undefined)	i	i	i	21.9	i	i	i	i
Cc1nn(CC(=O)NC(=O)NC2CCCC(C)C2C)c(=O)c(C#N)c1C (centres undefined)	i	nt	i	nt	nt	i	nt	nt
COc1ccc(/C=C2\N=C(C)OC2=O)cc1OC(C)=O	nt	nt	nt	i	i	nt	nt	nt
COC(=O)c1cc(S(=O)(=O)N2CCN(c3ccc([N+](=O)[O-])cc3)CC2)c[nH]1	i	nt	i	32.4	i	i	i	i
COc1ccc(CC(=O)N2CCN=C2SCc2cccc([N+](=O)[O-])c2)cc1	i	i	i	21.3	i	i	41.0	58.4
Cc1cc(C)c(NC(=O)CCn2nnc3ccccc32)c(C)c1	i	i	i	i	i	i	nt	nt
C(=C\c1ccccc1)/CSc1nnc(-c2cnccn2)n1Cc1ccco1	i	i	i	21	i	i	24	39
N#Cc1ccccc1	nt	nt	nt	nt	nt	i	nt	nt
O=C(CCN1C(=O)/C(=C\c2ccccc2)SC1=S)N1CCCCC1	i	nt	i	21.7	i	i	i	i
Cc1c(C=O)c2ccccc2n1CC(=O)NC(C)c1ccccc1 (centres undefined)	i	i	i	i	i	i	nt	nt
CCOc1ccc(N(C)S(=O)(=O)c2cc(-c3cc(C)no3)ccc2CC)cc1	i	nt	i	i	i	i	nt	nt
Cc1cccc(-c2ncc(CN3CCN(C4CCCC4)C(CCO)C3)cn2)c1 (centres undefined)	i	i	i	i	i	i	nt	nt
O=C(NCCc1ccco1)C(=O)NCC1OCCCN1S(=O)(=O)c1ccc(F)cc1 (centres undefined)	i	nt	i	23.7	i	i	i	i
SMILES	EBNA-1 inh	EBV gp42 inh	core dimer inh	GPR7 antagonist	HCV NS3 hel inh	ZTA counter	GPR7 antag conf	MCHR1 antagonist
CCC(C)CCN1C(Nc2ccccc2)=NC[C@@H]1Cc1ccccc1 (some centres undefined)	i	nt	i	nt	i	i	nt	i
Cc1cccc(NC(=O)CCc2ccc(C)o2)c1	i	i	i	i	i	i	nt	nt
CCOC(=O)C[C@H]1c2ccc(C(F)(F)F)cc2S(=O)(=O)N1C(C)C	i	nt	i	nt	nt	i	nt	nt
O=C(c1ccc(C(F)(F)F)cc1)N1CCN(c2ccc(N3CCOCC3)nn2)CC1	i	nt	i	nt	nt	i	nt	nt
Cc1noc(C)c1NC(=O)NC(c1ccccc1)c1ccccc1	i	i	i	i	i	i	nt	nt
CC(C)[C@H](NS(=O)(=O)/C=C/c1ccccc1)C(=O)OCC(=O)NC(N)=O	i	i	i	i	i	i	nt	nt
O=C(COC(=O)c1cc(S(=O)(=O)N2CCOCC2)cs1)c1ccccc1	i	i	i	25	i	i	i	i
Cc1c(Cc2c(Cl)cccc2Cl)c(=O)ccn1C(C)c1ccccc1 (centres undefined)	nt	i	nt	35	i	nt	27	25
Cc1ccc2nccc(C(=O)N3CCCC(Nc4ccc(C)c(C)c4)C3)c2c1 (centres undefined)	i	nt	i	27	i	i	i	i
CN(C)N1C(N)=C(C#N)C(c2cccnc2)C2=C1CC(C)(C)CC2=O (centres undefined)	i	i	i	22	i	i	i	i
O=C1CCNc2c(Cl)cccc21	i	i	i	i	i	i	nt	nt
CCOC(=O)C1(CC2CCCCO2)CCN(C2CCSCC2)CC1 (centres undefined)	i	i	i	25.1	i	i	37.2	22.7
CCn1c(=O)c(C(=O)CN2CCOCC2)c(N)n(Cc2ccccc2)c1=O	i	i	i	i	i	i	nt	nt
Cc1cc(C)nc(/N=C(\N)Nc2ccc(CC(=O)OC(C)C)cc2)n1	i	nt	i	97.0	i	i	95.4	96.8
Cc1cc(C)nc(/N=C(\N)Nc2ccc(OCCC(C)C)cc2)n1	i	nt	i	100.5	i	i	96.9	105.6
NC(=O)c1ccc(NC(=O)CN2CCN(S(=O)(=O)c3ccc4c(c3)OCCO4)CC2)cc1	nt	nt	nt	nt	nt	i	nt	nt
Nc1nc2n(n1)C(c1cccc(Br)c1)CC(c1ccc(F)cc1)N2 (centres undefined)	i	i	i	35	i	i	i	i
CCOC(=O)c1cc(-c2ccccc2)nc2c1c(C)nn2-c1ccccn1	i	i	i	46	i	i	28	34
Cc1cccc(C(=O)Nc2ccc(C(=O)/C=C/c3ccncc3)cc2)c1	i	nt	i	46	i	i	74	104
CC1(C)CC(NC(=O)C2CCN(S(=O)(=O)c3cccc(C(F)(F)F)c3)CC2)CC(C)(C)N1	nt	nt	nt	nt	nt	i	nt	nt
O=C1NC(=S)S/C1=C\c1coc2ccc(O)cc2c1=O	i	i	i	21	i	45	i	i
Clc1ccc(-c2noc(CSc3nnc(Cc4cccs4)n3-c3ccccc3)n2)cc1	i	i	i	28	i	i	i	42
